Results reported in ChEMBL document CHEMBL1141864, “Structure-activity relationships in 1,4-benzodioxan-related compounds. 8.(1) {2-[2-(4-chlorobenzyloxy)phenoxy]ethyl}-[2-(2,6-dimethoxyphenoxy)ethyl]amine (clopenphendioxan) as a tool to highlight the involvement of alpha1D- and alpha1B-adrenoreceptor subtypes in the regulation of human PC-3 …” (J Med Chem, 2005).

Columns and labels:
[1] = molecular target: T1, Alpha-1A adrenergic receptor (Rattus norvegicus) (UniProt P43140); assay: ADRA1A blocking activity assessed by antagonism of (-)-NE induced contractions on isolated rat prostatic vas deferens; assay type: functional, tissue-based
T1 sequence (whole entry): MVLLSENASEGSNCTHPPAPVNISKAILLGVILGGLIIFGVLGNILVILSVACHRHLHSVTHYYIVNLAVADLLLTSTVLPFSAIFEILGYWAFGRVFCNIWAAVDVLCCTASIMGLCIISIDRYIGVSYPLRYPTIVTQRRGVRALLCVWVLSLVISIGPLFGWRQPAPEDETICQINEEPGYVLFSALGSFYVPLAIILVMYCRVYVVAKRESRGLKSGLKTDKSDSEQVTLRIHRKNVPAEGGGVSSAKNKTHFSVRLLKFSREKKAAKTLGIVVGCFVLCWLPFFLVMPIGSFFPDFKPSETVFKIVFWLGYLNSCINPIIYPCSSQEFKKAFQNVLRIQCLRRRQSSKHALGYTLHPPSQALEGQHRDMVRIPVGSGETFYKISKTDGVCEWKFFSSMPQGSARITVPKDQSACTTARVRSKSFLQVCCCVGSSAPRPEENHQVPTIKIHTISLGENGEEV
Summary of the method: (§1)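 Isolated rat tissue: each antagonist concentration tested four times over 0.01–1 μM; pK_B calculated by van Rossum method from shifts of (-)-noradrenaline contraction curves (vas deferens, α1A; thoracic aorta, α1D) or (-)-phenylephrine contraction curves (spleen, α1B).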

[2] = molecular target: T2, 5-hydroxytryptamine receptor 1A (Homo sapiens, UniProt P08908); assay: Displacement of [3H]8-hydroxy-2-(di-n-propylamino)tetralin from cloned human 5HT1A receptor expressed in HeLa cells; assay type: cell-based
T2 sequence (P08908 whole entry): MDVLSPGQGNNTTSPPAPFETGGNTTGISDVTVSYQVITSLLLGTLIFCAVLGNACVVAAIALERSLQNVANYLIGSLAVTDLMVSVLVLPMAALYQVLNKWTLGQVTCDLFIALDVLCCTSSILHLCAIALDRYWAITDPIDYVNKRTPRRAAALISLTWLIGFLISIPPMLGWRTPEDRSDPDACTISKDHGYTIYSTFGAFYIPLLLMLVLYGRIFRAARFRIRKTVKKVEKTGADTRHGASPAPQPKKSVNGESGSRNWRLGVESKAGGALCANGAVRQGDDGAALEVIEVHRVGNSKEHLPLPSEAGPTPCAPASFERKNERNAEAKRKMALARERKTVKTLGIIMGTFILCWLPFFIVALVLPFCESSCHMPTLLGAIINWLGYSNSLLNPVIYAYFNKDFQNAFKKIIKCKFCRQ
Summary of the method: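 Radioligand binding on cloned human receptors, with [3H]prazosin for α1 subtypes (CHO cells) and [3H]8-OH-DPAT for 5-HT1A (HeLa cells); each experiment in triplicate, Ki from two to three experiments agreeing within ±20%, reported as pKi.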

PC-3 = assay: Cytotoxic activity on human PC3 prostate cancer cells by SRB assay; assay type: functional; conditions: for GI50 / LC50 (50% lethal concentration) / TGI: Homo sapiens, PC-3
Summary of the method: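 NCI-protocol SRB assay on PC-3 cells grown in DMEM/10% FBS/2 mM glutamine. Seeded 24 h, then compounds in medium for 48 h at 37 °C, 5% CO2, in quadruplicate. A time-zero plate was read. Cells TCA-fixed, stained with 0.4% SRB, absorbance at 520 nm. GI50, TGI and LC50 interpolated from % growth versus log concentration.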

[3] = molecular target: T3, Alpha-1D adrenergic receptor (Rattus norvegicus) (UniProt P23944); assay: ADRA1D blocking activity assessed by antagonism of (-)-NE induced contractions on isolated rat thoracic aorta; assay type: functional, tissue-based; summary of the method: as §1
T3 sequence (whole entry): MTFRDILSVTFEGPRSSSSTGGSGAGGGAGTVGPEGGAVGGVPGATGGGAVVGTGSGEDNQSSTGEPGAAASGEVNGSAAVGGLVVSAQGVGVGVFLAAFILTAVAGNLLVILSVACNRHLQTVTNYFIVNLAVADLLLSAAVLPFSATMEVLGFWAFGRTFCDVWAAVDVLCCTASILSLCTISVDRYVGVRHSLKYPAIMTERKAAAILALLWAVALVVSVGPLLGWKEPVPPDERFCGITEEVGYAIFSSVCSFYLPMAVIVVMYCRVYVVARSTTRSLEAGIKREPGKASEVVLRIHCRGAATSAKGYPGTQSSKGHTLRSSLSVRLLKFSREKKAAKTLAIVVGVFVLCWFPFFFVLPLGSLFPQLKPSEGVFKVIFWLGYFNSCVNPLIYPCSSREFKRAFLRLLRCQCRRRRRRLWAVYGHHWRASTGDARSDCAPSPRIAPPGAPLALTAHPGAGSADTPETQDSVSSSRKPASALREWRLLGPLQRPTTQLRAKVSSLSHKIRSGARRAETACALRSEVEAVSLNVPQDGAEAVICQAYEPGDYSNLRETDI

[4] = molecular target: T4, Alpha-1A adrenergic receptor (Homo sapiens, UniProt P35348); assay: Displacement of [3H]prazosin from cloned human ADRA1A expressed in CHO cells; assay type: cell-based
T4 sequence (P35348 whole entry): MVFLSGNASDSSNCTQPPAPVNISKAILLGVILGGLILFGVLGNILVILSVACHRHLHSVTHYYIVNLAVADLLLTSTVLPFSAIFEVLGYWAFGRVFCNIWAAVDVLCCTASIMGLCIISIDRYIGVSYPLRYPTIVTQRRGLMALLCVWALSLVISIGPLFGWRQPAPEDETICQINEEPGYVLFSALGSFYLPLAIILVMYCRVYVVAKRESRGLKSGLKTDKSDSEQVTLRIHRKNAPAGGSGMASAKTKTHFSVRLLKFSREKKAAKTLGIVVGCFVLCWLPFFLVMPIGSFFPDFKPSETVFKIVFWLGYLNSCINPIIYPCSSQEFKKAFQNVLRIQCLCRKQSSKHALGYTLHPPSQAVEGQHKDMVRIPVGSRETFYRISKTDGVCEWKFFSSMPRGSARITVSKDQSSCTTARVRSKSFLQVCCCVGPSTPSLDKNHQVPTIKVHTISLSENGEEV

[5] = molecular target: T5, Alpha-1B adrenergic receptor (Homo sapiens, UniProt P35368); assay: Displacement of [3H]prazosin from cloned human ADRA1B expressed in CHO cells; assay type: cell-based
T5 sequence (P35368 whole entry): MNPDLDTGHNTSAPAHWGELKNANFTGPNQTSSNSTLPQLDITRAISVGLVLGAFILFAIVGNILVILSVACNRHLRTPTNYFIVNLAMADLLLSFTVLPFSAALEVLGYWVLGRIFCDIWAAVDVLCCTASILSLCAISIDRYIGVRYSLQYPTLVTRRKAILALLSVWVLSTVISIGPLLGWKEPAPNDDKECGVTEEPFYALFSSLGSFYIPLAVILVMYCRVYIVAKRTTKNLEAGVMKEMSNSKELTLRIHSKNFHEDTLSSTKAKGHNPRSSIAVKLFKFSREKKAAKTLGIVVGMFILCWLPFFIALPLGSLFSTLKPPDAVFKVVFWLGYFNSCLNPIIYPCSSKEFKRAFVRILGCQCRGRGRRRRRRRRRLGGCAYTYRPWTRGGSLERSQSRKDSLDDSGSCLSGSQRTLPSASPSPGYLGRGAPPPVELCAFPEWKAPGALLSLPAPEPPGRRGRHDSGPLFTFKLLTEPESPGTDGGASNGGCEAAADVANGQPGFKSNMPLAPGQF

Row | SMILES | pKb [1] | Ki [2] | GI50 (PC-3) | LC50 (50% lethal concentration) (PC-3) | TGI (PC-3) | pKb [3] | Ki [4] | Ki [5] | Activity (PC-3)
1 | COc1cccc(OC)c1OCCNCCOc1ccccc1OCc1ccccc1[N+](=O)[O-] | 8.2 | 0.024 µM | 13.2 µM | 95.5 µM | 34.7 µM | 8.95 | 0.00794 µM | 0.00251 µM | –
2 | COc1cccc(OC)c1OCCNCCOc1ccccc1OCc1ccc(Cl)cc1 [CLOPENPHENDIOXAN] | 8.17 | 0.0155 µM | 2.4 µM | 52.5 µM | 14.5 µM | 9.11 | 0.000251 µM | 0.001 µM | –
3 | COc1cccc(COc2ccccc2OCCNCCOc2c(OC)cccc2OC)c1 | 8.3 | 0.0309 µM | 2.5 µM | 61.7 µM | 15.1 µM | 9.12 | 0.002 µM | 0.002 µM | –
4 | COc1cccc(OC)c1OCCNCCOc1ccccc1OCc1cccc(Cl)c1 | 8.12 | 0.00661 µM | 5.9 µM | 58.9 µM | 20.4 µM | 8.72 | 0.000251 µM | 0.000158 µM | –
5 | COc1ccccc1COc1ccccc1OCCNCCOc1c(OC)cccc1OC | 8.53 | 0.0234 µM | 8.9 µM | 100 µM | 30.2 µM | 8.86 | 0.002 µM | 0.00631 µM | –
6 | COc1cccc(OC)c1OCCNCCOc1ccccc1OCc1ccc(C)cc1 | 8.23 | 0.0224 µM | 7.8 µM | 61.7 µM | 27.5 µM | 9.12 | 0.002 µM | 0.000251 µM | –
7 | COc1cccc(OC)c1OCCNCCOc1ccccc1OCc1ccccc1 | 8.39 | 0.0117 µM | 26.9 µM | 193 µM | 76.9 µM | 9.37 | 0.000468 µM | 0.000537 µM | –
8 | COc1cccc(OC)c1OCCNCCOc1ccccc1OCc1ccccc1Cl | 8.56 | 0.00479 µM | 5.4 µM | 58.9 µM | 17.8 µM | 8.59 | 0.00141 µM | 0.000562 µM | –
9 | COc1ccc(COc2ccccc2OCCNCCOc2c(OC)cccc2OC)cc1 | 8.54 | 0.0174 µM | 8.5 µM | – | 34.7 µM | 9.21 | 0.002 µM | 0.000398 µM | <50%
10 | COc1cccc(OC)c1OCCNCCOc1ccccc1OCc1ccccc1C | 7.81 | 0.0112 µM | 11.5 µM | – | 33.9 µM | 8.64 | 0.00158 µM | 0.000794 µM | <50%
11 | COc1cccc(OC)c1OCCNCCOc1ccccc1OCc1cccc(C)c1 | 8.3 | 0.0182 µM | 12 µM | 87.1 µM | 32.3 µM | 8.85 | 0.000398 µM | 0.000251 µM | –
12 | COc1cccc(OC)c1OCCNCCOc1ccccc1OCc1cccc([N+](=O)[O-])c1 | 8.85 | 0.0209 µM | 13.2 µM | – | 38.9 µM | 9.28 | 0.000316 µM | 0.000794 µM | <50%
13 | COc1cccc(OC)c1OCCNCCOc1ccccc1OCc1ccc([N+](=O)[O-])cc1 | 8.58 | 0.0117 µM | 12 µM | – | 43.6 µM | 9.41 | 0.00126 µM | 0.000398 µM | <50%
